Results on three molecules are retold here after ChEMBL document CHEMBL3352113, “Cytoprotective pyridinol antioxidants as potential therapeutic agents for neurodegenerative and mitochondrial diseases” (Bioorg Med Chem, 2014).

Calls of active or inactive are those of the source. The rule behind the calls is not given here.

The subject of data set [1] is Lymphocyte. In words: Cytoprotective activity in human lymphocytes obtained from FRDA patient assessed as viable cells at 0.5 uM after 16 hrs by trypan blue exclusion assay. In kind it is functional. Particulars: read-out: Activity. In outline:
(§1)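 Lymphocytes from FRDA or Leigh's syndrome patients, grown in RPMI-1640 with 15% fetal calf serum and 2 mM glutamine, kept in log phase. Test agents at 0.1, 0.5 and 2.5 µM; diethyl maleate (DEM) added to deplete glutathione and induce oxidative stress. Viability expressed relative to untreated cells (100%). Values are mean ± SD/SEM as tabulated.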

The subject of data set [2] is Lymphocyte. In words: Inhibition of lipid peroxidation in diethyl maleate-treated human lymphocytes obtained from FRDA patient at 100 to 250 nM after 16 hrs using C11-BODIPY581/591 by FACS analysis. In kind it is functional, cell-based. The method, boiled down:
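FRDA lymphocytes depleted of glutathione with DEM, probed with C11-BODIPY581/591. Green (oxidized) fluorescence read by flow cytometry at 490/510 nm. Median mean fluorescence taken relative to untreated control and converted to % lipid peroxidation scavenging; mean ± SEM, n = 3.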

In data set [3] the test system is Lymphocyte. Nature of the data set: Inhibition of ROS generation in diethyl maleate-treated human lymphocytes obtained from FRDA patient compound pretreated at 100 to 500 nM for 16 hrs using DCFH-DA by FACS analysis. In kind it is functional, cell-based. The method, boiled down: (§2)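 FRDA lymphocytes pretreated with compounds at 100, 250 and 500 nM for 16 h, then given DEM for 80 min to raise ROS. Stained with DCFH-DA for 15 min, then DCF fluorescence read by flow cytometry. Reported as % ROS scavenging; mean ± SEM of three experiments run in duplicate.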
Background: In flow cytometry, cells or beads pass a laser one at a time.

In data set [4] the test system is Lymphocyte. In words: Cytoprotective activity in human lymphocytes obtained from FRDA patient assessed as viable cells at 2.5 uM after 16 hrs by trypan blue exclusion assay. It is filed as functional. Particulars: read-out: Activity. The method, boiled down:
as §1

The species entered for data set [5] is Bos taurus. In words: Inhibition of bovine heart mitochondrial NADH oxidase complex I/III/IV assessed as remaining activity at 5 uM by spectrophotometry relative to untreated control.
In data set [6] the test system is Lymphocyte. Nature of the data set: Increase in ATP production in CoQ10-deficient lymphocytes (unknown origin) assessed as cellular ATP level at 25 uM after 48 hrs using luciferin-luciferase reaction by bioluminescence assay relative to control. In kind it is functional. The method, boiled down:
(§3)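 CoQ10-deficient lymphocyte line GM17932 grown in glucose-free RPMI 1640 with 25 mM galactose, 2 mM glutamine and 10% dialyzed FBS, forcing oxidative phosphorylation. Incubated with compounds at 5, 10 or 25 µM for 48 h. Total intracellular ATP measured by luciferin–luciferase reaction, expressed as % of untreated control.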

Data set [7] deals with Lymphocyte. Nature of the data set: Inhibition of oxidative stress-induced mitochondrial membrane depolarization in diethyl maleate-treated human lymphocytes obtained from FRDA patient assessed as cells with intact mitochondrial membrane potential at 250 nM pretreated for 16 hrs using TMRM by FACS analysis (reference value: 95%). It is filed as functional. On the set-up: scale not given: the % may be the effect or the level left.

Data set [8] concerns Lymphocyte. Nature of the data set: Increase in ATP production in CoQ10-deficient lymphocytes (unknown origin) assessed as cellular ATP level at 5 uM after 48 hrs using luciferin-luciferase reaction by bioluminescence assay relative to control. In kind it is functional. The method, boiled down: as §3
Data set [9] deals with Lymphocyte. In words: Inhibition of oxidative stress-induced mitochondrial membrane depolarization in diethyl maleate-treated human lymphocytes obtained from FRDA patient assessed as cells with intact mitochondrial membrane potential at 100 nM pretreated for 16 hrs using TMRM by FACS analysis (reference value: 95%). On the set-up: scale not given: the % may be the effect or the level left. In kind it is functional.

For data set [10], the species on record is Bos taurus. In words: Inhibition of bovine heart mitochondrial NADH oxidase complex I/III/IV assessed as remaining activity at 1 uM by spectrophotometry relative to untreated control.
The test system of data set [11] is Lymphocyte. In words: Cytoprotective activity in human lymphocytes obtained from FRDA patient assessed as viable cells at 0.1 uM after 16 hrs by trypan blue exclusion assay. It is filed as functional. Particulars: read-out: Activity. In outline:
as §1

Data set [12] deals with Lymphocyte. Nature of the data set: Cytoprotective activity in human lymphocytes obtained from FRDA patient assessed as viable cells after 16 hrs by trypan blue exclusion assay. It is filed as functional, cell-based. In outline:
as §1

The species entered for data set [13] is Bos taurus. In words: Inhibition of bovine heart mitochondrial NADH oxidase complex I/III/IV assessed as remaining activity by spectrophotometry relative to untreated control.
The nature of data set [14]: Metabolic stability in bovine liver microsomes at 25 uM after 30 mins by reverse phase HPLC analysis. In kind it is ADME, Bos taurus. Conditions: cattle, read-out: Stability. The method, boiled down:
(§4)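 Compounds incubated 30 min with activated bovine liver microsomes. Remaining parent compound quantified by reversed-phase HPLC and expressed as % recovered; mean ± SD.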
In general terms: Liver microsomes are vesicles of endoplasmic reticulum, rich in cytochrome P450 enzymes.

Data set [15] deals with Lymphocyte. In words: Inhibition of oxidative stress-induced mitochondrial membrane depolarization in diethyl maleate-treated human lymphocytes obtained from FRDA patient assessed as cells with intact mitochondrial membrane potential at 500 nM pretreated for 16 hrs using TMRM by FACS analysis (reference value: 95%). On the set-up: scale not given: the % may be the effect or the level left. In kind it is functional.

Data set [16] concerns Lymphocyte. Nature of the data set: Inhibition of oxidative stress-induced mitochondrial membrane depolarization in diethyl maleate-treated human lymphocytes obtained from FRDA patient assessed as cells with intact mitochondrial membrane potential pretreated for 16 hrs using TMRM by FACS analysis. It is filed as functional, cell-based.
The test system of data set [17] is Lymphocyte. In words: Cytoprotective activity in human lymphocytes obtained from Leigh's syndrome patient assessed as viable cells at 2.5 uM after 16 hrs by trypan blue exclusion assay. Conditions: read-out: Activity. It is filed as functional. In outline:
as §1

The nature of data set [18]: Drug metabolism in bovine liver microsomes at 25 uM after 30 mins by reverse phase HPLC analysis. In kind it is ADME, Bos taurus. Particulars: cattle, read-out: Drug metabolism. The method, boiled down:
as §4

The species entered for data set [19] is Bos taurus. In words: Inhibition of bovine heart mitochondrial NADH oxidase complex I/III/IV assessed as remaining activity at 10 uM by spectrophotometry relative to untreated control.
For data set [20], the system named is Lymphocyte. In words: Increase in ATP production in CoQ10-deficient lymphocytes (unknown origin) assessed as cellular ATP level at 10 uM after 48 hrs using luciferin-luciferase reaction by bioluminescence assay relative to control. In kind it is functional. In outline:
as §3

The subject of data set [21] is Lymphocyte. In words: Cytoprotective activity in human lymphocytes obtained from Leigh's syndrome patient assessed as viable cells after 16 hrs by trypan blue exclusion assay. In kind it is functional, cell-based. The method, boiled down:
as §1

Data set [22] relates to Lymphocyte. Nature of the data set: Cytoprotective activity in human lymphocytes obtained from Leigh's syndrome patient assessed as viable cells at 0.1 uM after 16 hrs by trypan blue exclusion assay. It is filed as functional. Conditions: read-out: Activity. The method, boiled down: as §1
Data set [23] has as its system Lymphocyte. Nature of the data set: Cytoprotective activity in human lymphocytes obtained from Leigh's syndrome patient assessed as viable cells at 0.5 uM after 16 hrs by trypan blue exclusion assay. It is filed as functional. Particulars: read-out: Activity. The method, boiled down: as §1
In data set [24] the test system is Lymphocyte. In words: Inhibition of ROS generation in diethyl maleate-treated human lymphocytes obtained from FRDA patient compound pretreated for 16 hrs using DCFH-DA by FACS analysis. It is filed as functional, cell-based. In outline: as §2

With `CCCCCCCCCCc1nc(N(C)C)c(C)c(C)c1O`, the figures for the viability at 0.5 µM in data set [1] and in [23] were 74% and 77%, respectively. Besides, the inhibition result in data set [2] and in data set [3] was “Active” each time. For the same molecule, the viability at 2.5 µM in [4] came to 87%; in data set [17] it was 79%. Further, the Activity in data set [5] turned out to be 28%; in [6], 13%; in data set [7], 82%; in [8], 89%; in data set [9] it was 65%; in data set [10] it was 35%. For the same molecule, the Activity entry in data set [12] is “Dose-dependent effect”; in data set [15] it was 90%; in data set [19] it was 13%; in data set [20], 52%; in data set [21], “Dose-dependent effect”. Besides, the viability at 0.1 µM in data set [11] came to 36%; in [22] it was 6%. Moreover, the inhibition entry in data set [13] and in [16] was “Dose-dependent effect” each time. The remaining at 0.5 h, 25 µM in data set [14] was found to be 70%. Further, the metabolised at 0.5 h, 25 µM in data set [18] came out at 25%.
Take `CCCCCCCCCCCCCCCCc1nc(N(C)C)c(C)c(C)c1O`: the viability at 0.5 µM in [1] amounted to 91%; in data set [23], 78%. The inhibition entry in data set [2] and in [3] was “Active” throughout. The viability at 2.5 µM came to 92% in [4] and 83% in [17]. Also, the Activity came to 95% in data set [5]; 41% in data set [6]; 84% in data set [7]; 100% in data set [8]; 67% in data set [9]; 98% in [10]. The Activity result is “Dose-dependent effect” in data set [12]; 92% in data set [15]; 92% in data set [19]; 79% in data set [20]; “Dose-dependent effect” in data set [21]. The viability at 0.1 µM was 80% in [11] and 29% in data set [22]. The inhibition result in [13], in [16] and in [24] was “Dose-dependent effect” in each case. In addition, the remaining at 0.5 h, 25 µM in [14] amounted to 70%. Also, the metabolised at 0.5 h, 25 µM in [18] worked out at 20%.
Consider `CCCCCCCCCCCCCCCCc1c(C)c(N(C)C)nc(C)c1O`, for which the results for the viability at 0.5 µM in [1] and in data set [23] were 75% and 56%, respectively. Further, the inhibition result in [2] and in data set [3] was “Active” in each case. Further, the figures for the viability at 2.5 µM in data set [4] and in [17] were 84% and 85%, respectively. Moreover, the Activity in [5] turned out to be 93%; in data set [6], 37%; in data set [7] it was 83%; in [8], 96%; in data set [9], 62%; in data set [10], 95%. Also, the Activity result in data set [12] is “Dose-dependent effect”; in data set [15], 91%; in [19], 86%; in data set [20], 80%; in [21], “Dose-dependent effect”. In addition, the viability at 0.1 µM in data set [11] worked out at 52%; in [22], 11%. For the same molecule, the inhibition entry in [13], in [16] and in data set [24] was “Dose-dependent effect” throughout. In addition, in [14], the remaining at 0.5 h, 25 µM was 70%. Besides, the metabolised at 0.5 h, 25 µM in data set [18] worked out at 20%.
